The assay relates to Mycobacterium tuberculosis. The experiment in a line: Antitubercular activity against Mycobacterium tuberculosis 90-221387. It counts as functional. In a few lines: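 Agar proportion method on Middlebrook 7H10 with OADC, clinical susceptible isolate 90-221387. Compound serially diluted into agar at 50-56 °C, final 100 to 0.8 µg/mL, in quadrant plates. Inoculum in 7H9 broth adjusted to McFarland no. 1, then 10-2 dilution, spotted on each quadrant. Incubated 35 °C, 10% CO2, 2 weeks. MIC read; ethambutol positive control; means of 3 or 4 replicates.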

In brackets after ≈: the same amount, converted by molar mass. Some results are limits rather than exact numbers.

Take `CC(=O)O[C@H]1CC[C@@H](C)[C@]23OC(C)(C)[C@H](C[C@H](OC(=O)c4ccccc4)[C@]12COC(=O)c1ccccc1)[C@H]3OC(=O)c1ccccc1`: the MIC is 78.1 µM (≈ 50 µg/mL).
The figure for `CC(=O)O[C@H]1C[C@@H](C)[C@]23OC(C)(C)[C@H](C[C@H](OC(=O)c4ccccc4)[C@]2(COC(=O)c2ccccc2)[C@H]1OC(C)=O)[C@H]3OC(=O)c1ccccc1` is 96 µM (≈ 67.1 µg/mL).
The compound `CC(=O)O[C@H]1CC[C@@H](C)[C@@]23C[C@@H](C[C@H](OC(=O)c4ccccc4)[C@]12C)C(C)(C)O3` returned a minimal inhibitory concentration (MIC) of 26 µM (≈ 10.4 µg/mL).
In turn, `CC(=O)O[C@H]1[C@@H](O)C[C@@H](C)[C@]23OC(C)(C)[C@H](C[C@H](OC(=O)c4ccccc4)[C@]12COC(=O)c1ccccc1)[C@H]3OC(=O)c1ccccc1` returned an MIC of 19.5 µM (≈ 12.8 µg/mL).
The figure for `CC(=O)O[C@H]1C[C@@H](C)[C@]23OC(C)(C)[C@H](C[C@H](OC(=O)c4ccccc4)[C@]2(COC(=O)c2ccccc2)[C@H]1O)[C@H]3OC(=O)c1ccccc1` is 15.8 µM (≈ 10.4 µg/mL).
Compound `O=Cc1ccc(O)cc1` [4-HYDROXYBENZALDEHYDE] gave an MIC above 400 µM.
With `CC[C@H](CC[C@@H](C)[C@H]1CC[C@H]2[C@@H]3CC=C4CC(=O)CC[C@]4(C)[C@H]3CC[C@]12C)C(C)C` [BETA-SITOSTENONE] the figure was above 400 µM; with `CC[C@H](CC[C@@H](C)[C@H]1CC[C@H]2[C@@H]3CC=C4C[C@@H](O)CC[C@]4(C)[C@H]3CC[C@]12C)C(C)C` [BETA-SITOSTEROL], above 400 µM; with `CC[C@@H](CO)NCCN[C@@H](CC)CO` [ETHAMBUTOL], 30.6 µM (≈ 6.25 µg/mL).
The figure for `O=Cc1cc(Cc2ccc(O)cc2)ccc1O` [FORKIENIN] is 276 µM (≈ 63 µg/mL); for `CC(=O)O[C@H]1C[C@@H](C)[C@]23OC(C)(C)[C@H](C[C@H](OC(=O)c4ccccc4)[C@]2(COC(=O)c2ccccc2)[C@H]1OC(C)=O)[C@H]3OC(C)=O` [MUTANGIN] it is 51.8 µM (≈ 33 µg/mL).
Take `CC(=O)O[C@H]1[C@@H](OC(=O)c2ccccc2)C[C@@H](C)[C@]23OC(C)(C)[C@H](C[C@H](OC(=O)c4ccccc4)[C@]12C)[C@H]3OC(=O)c1ccccc1` [ORBICULIN G]: the lowest concentration to inhibit growth (MIC) was 14.6 µM (≈ 9.35 µg/mL). This MIC is about 3.5-fold lower than that of the compound before.
The figure for `O=C(O)c1ccc(O)cc1` [PARABEN] is 362 µM (≈ 50 µg/mL); for `COc1cc(C(=O)O)cc(OC)c1O` [SYRINGIC ACID] it is 318 µM (≈ 63 µg/mL); for `COc1cc(C(=O)O)ccc1O` [VANILLIC ACID] it is 375 µM (≈ 63.1 µg/mL).

One may read the MIC as the lowest concentration found to suppress growth. A higher MIC goes with a need for much substance.

These data come from ChEMBL document CHEMBL1141424, “Antitubercular dihydroagarofuranoid sesquiterpenes from the roots of Microtropis fokienensis” (2007).
